A short description of this data set: Toxicity liver stage against HepG2, at 10uM. Particulars: human, HepG2-A16-CD81EGFP cells; read-out: INHIBITION
It is filed as cell-based. Further details: test concentration 10 uM, cell line HepG2-A16-CD81EGFP. The procedure, abridged:
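Uninfected HepG2-A16-CD81EGFP cells, 3 × 10^3 per well, 1536-well, plated on prespotted compound at 10 μM final, parasite-free screening media added to match infected plates; puromycin 10 μM positive, DMSO 0.5% negative; run in parallel with 48 h PbLuc assay at 37 °C, 5% CO2; viability by CellTiter-Glo luminescence, normalized to controls.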
As for `O=c1[nH]c(N2CCN(C3CC3)CC2)nc2c1cnn2-c1ccccc1`, the cytotoxicity at 10 µM is 10.8%.
For `CC1(C)CC(CN2CCC3(CCC(=O)N(C4CCC4)C3)CC2)CCO1` (stereo unspecified), the cytotoxicity at 10 µM was 0.986%.
To `CCN(CCS(=O)(=O)c1ccc(Cl)cc1)Cc1ccc(OC)c(OC)c1` belongs 31.7%; to `Cn1c(CN2CCCC(Cn3cc(CCO)nn3)C2)cc2ccccc21` (stereo unspecified), -0.849%; to `Cc1n[nH]c2nc(-c3cccc(Cl)c3)cc(C(=O)O)c12`, -1.05%.
To `Oc1cc(CNCCN2CCCCC2)nc2c(F)cccc12` belongs -1.16%.
The figure for `COCC(C)NS(=O)(=O)c1ccc(Br)cn1` (stereo unspecified) is -6.74%; for `O=C(c1ccc(=O)[nH]n1)N1CCC(CN2CCOCC2)CC1` it is 4.13%.
`Nc1ccc(-c2ccc(F)cc2Cl)cn1`: the cytotoxicity at 10 µM was -151%.
As to `CCC(=O)N1CCCCC1c1nc(O)c2c(n1)CN(S(=O)(=O)CC)CC2` (stereo unspecified), the cytotoxicity at 10 µM stood at 1.7%.
The figure for `CC(C)(C(=O)NCc1ccc(C#N)cc1)n1cc(Br)cn1` is 12.4%; for `Cn1cc(CN2CCc3ncn(C)c3C2COCc2ccccc2)cn1` (stereo unspecified) it is 9.19%; for `COc1cccc(N2CCN(C(=O)CN(C)c3cnccn3)CC2)c1` it is -15.2%.
As for `C[C@@H]1CN(C(=O)c2cc(Cn3cnc4ccccc43)on2)C[C@H](C)O1`, the cytotoxicity at 10 µM came to 1.69%.
As to `COc1ccccc1CN(CC1CCCO1)C(=O)c1cc(C)n[nH]1` (stereo unspecified), the cytotoxicity at 10 µM is -2.28%.
To `COc1ccccc1C1CNC(=O)c2nc(-c3ncc[nH]3)[nH]c2C1` (stereo unspecified) belongs -8.6%; to `CC(C)Oc1ncc(C(=O)N2CCC(NC(=O)C3CC3)CC2)cc1Cl`, -20.8%; to `CCc1cc(O)nc(C2CCCN2C(=O)c2cccnc2)n1` (stereo unspecified), -1.54%.
The figure for `OCc1cccc(CNCc2cccc3c2OCCO3)c1` is 4.25%.
Consider `Cc1cc(CNCC2CNc3ccnn3C2)no1` (stereo unspecified), for which the cytotoxicity at 10 µM was -6.06%.
To `CSc1cccc(CN(C)C(=O)CN2CCN(c3ncccn3)CC2)c1` belongs 4.64%.
The figure for `CCOC(=O)Cn1nnnc1-c1ccccc1` is 0.363%; for `CS(=O)(=O)c1ccc(NC(=O)N2C[C@H](O)[C@@H](N3CCOCC3)C2)cc1` it is -46%; for `CCOc1ccc(CNC(=O)N(C)CC(C)(C)O)cc1C` it is 4.3%.
To `Cn1ccc(C(=O)N2CCC3(CCC(=O)N(C4CCCC4)C3)CC2)n1` belongs -6.19%; to `CCC[C@@H]1CN(c2cncc(C(=O)N3CCOCC3)n2)C[C@H]1N(C)C`, 4.63%; to `c1ccc(-n2ccc(CN3CCCC(Cn4cncn4)C3)n2)cc1` (stereo unspecified), -16%.
For the compound `NC(=O)c1c(NC(=O)C2CCCO2)sc2c1CCc1ccccc1-2` (stereo unspecified), the cytotoxicity at 10 µM turned out to be 0.794%.
The figure for `Cc1cc(C)n(CC(C)NC(=O)c2cc(CN3CCC(O)CC3)on2)n1` (stereo unspecified) is 0.873%.
The figure for `COCC(=O)N1CCCN(Cc2c(C)nc3ccc(Cl)cn23)CC1` is 5.39%.
Consider `CC(C)NC(=O)Nc1cccc2c1CCN(S(C)(=O)=O)C2`, for which the cytotoxicity at 10 µM was -8.59%.
Consider `Cc1cccc(N2CCC3(CCCN(C(=O)Cc4cccnc4)C3)C2)n1` (stereo unspecified), for which the cytotoxicity at 10 µM came to 0.824%.
To `c1cc(-c2cn[nH]c2)ncc1CN1CCCCC1` belongs -1.35%; to `Cc1nc(C2CCCN2CC(=O)Nc2cc(C(C)(C)C)nn2C)no1` (stereo unspecified), -10.9%; to `O=C(CCCOc1ccccc1Cl)N1CCCC(n2cncn2)C1` (stereo unspecified), -0.0868%.
To `CC(C)(C)SCCNC(=O)[C@@]12CNC[C@@H]1CN(S(C)(=O)=O)C2` belongs 0.251%; to `CC(CN1CCOCC1)NC1CCN(Cc2cccc(O)c2)CC1` (stereo unspecified), -0.683%; to `Cc1cncc(C2CCN(Cc3ccncc3)CC2)n1`, -3.08%.
To `COc1ccc(-c2nnc(CN3CCNC(=O)C3)o2)cc1` belongs -2.27%; to `CCCn1ncc(C(=O)NCc2n[nH]c3c2CCCCC3)c1C`, 8.72%; to `Cc1ccccc1CCC(=O)N1CCc2ncnc(NCCO)c2CC1`, -21%.
`Cc1ccccc1C(=O)NCc1ccnc(N(C)C)c1`: the cytotoxicity at 10 µM was -8.84%.
To `CCc1nnc2n1CCN(CCS(=O)(=O)c1ccccc1)C2` belongs -11.6%; to `COCCN(C)CCN1CC2(CCN(C3CCNCC3)CC2)OC1=O`, 1.64%.
The figure for `Cn1nc(C(=O)N2CCCC(n3cncn3)C2)ccc1=O` (stereo unspecified) is -17.4%.
The figure for `CCn1cc(NC(=O)C(C)n2ncc(Cl)c2C)c(C(=O)OC)n1` (stereo unspecified) is 7.19%; for `Cn1nccc1-c1nc2c(cc1C(=O)O)CCN(CC1CC1)CC2` it is -119%.
For `CCN1CCN(CCNc2nc3ccc(C)cc3c(=O)n2C)CC1`, the cytotoxicity at 10 µM came out at 10.7%.
The figure for `O=C(CCc1nnc2ccccn2c1=O)NCc1ccco1` is -7.51%.
As for `O=C(c1cc2c(s1)CCCC2)N1CCc2nc(C3CCCN3)ncc2C1` (stereo unspecified), the cytotoxicity at 10 µM was -3.04%.
For `COCCN1CCC(CNCc2c[nH]nc2C(C)(C)C)CC1`, the cytotoxicity at 10 µM is -17%.
To `O=C(NCc1ccc(OCC2CC2)nc1)Nc1c(F)cccc1F` belongs 9.47%.
Regarding `CC(C)c1nc2n(n1)CC(NCc1ccncc1)CC2` (stereo unspecified), the cytotoxicity at 10 µM is -13.9%.
Take `CC1=Nc2c(c(=O)[nH]n2C(C)C)C(c2ccc(F)c(F)c2)S1` (stereo unspecified): the cytotoxicity at 10 µM is -5%.
Consider `CNc1nc(C2CCCN2C(C)=O)nc2c1CN(CCO)CC2` (stereo unspecified), for which the cytotoxicity at 10 µM was determined as 2.69%.
`Cc1cc(=O)[nH]c(SC(C)C(=O)N2CCCN(C3CCCC3)CC2)n1` (stereo unspecified): the cytotoxicity at 10 µM is -8.04%.
Regarding `Cc1ccc(CN2C[C@H](OCCN(C)C)[C@H]3OCCC[C@H]32)o1`, the cytotoxicity at 10 µM is -146%.
As for `O=C(O)c1sccc1Oc1ccc(NC(=O)C2CC2)cc1`, the cytotoxicity at 10 µM was -4.77%.
Turning to `CCS(=O)(=O)N1C[C@@H](OCc2ccccn2)[C@@H]2OCCC[C@@H]21`, the cytotoxicity at 10 µM is -2.31%.
To `Cc1nc(NC(=O)N2CCCC(N(C)C)C2)nn1C` (stereo unspecified) belongs -9.4%.
The figure for `CC(C)CNc1c(NCc2ccco2)c(=O)c1=O` is -10.6%; for `C[C@@H]1CN(CCCOc2ccc(F)cc2)CC[C@@]1(O)C1CCOCC1` it is -8.01%; for `O=C(Nc1nncs1)NC1CCCc2c1cnn2CCO` (stereo unspecified) it is -17.2%.
The figure for `Cn1cc(N2CC3(CCN(Cc4ccsc4)CC3)OCC2=O)cn1` is -82.8%.
Consider `O=C(COc1ccc(-c2ccccc2)nc1)NCC1CC1`, for which the cytotoxicity at 10 µM worked out at 6.8%.
To `Cc1ccc(CN2CC[C@@H]3CN(S(C)(=O)=O)CCO[C@@H]3C2)o1` belongs 8.76%; to `COCc1noc(-c2ccc(N(C)Cc3nccs3)nc2)n1`, -1.57%; to `O=C1CC(NCc2ccc(OC(F)F)cc2)CN1Cc1cccc(F)c1` (stereo unspecified), -5.29%.
The figure for `O=C1NCCN1C1CCCN(Cc2coc(-c3ccc(F)cc3)n2)C1` (stereo unspecified) is 8.63%.
To `CC(C)[C@H](N)CC(=O)Nc1nc(-c2cnc(N3CCOCC3)nc2)cs1` belongs -9.8%.
In the case of `Cc1nc(-c2ccnn2C)cc(C2CCCN(S(C)(=O)=O)C2)n1` (stereo unspecified), the cytotoxicity at 10 µM was -0.66%.
As for `CC(C)N(CCCNC(=O)C1CCOCC1)S(C)(=O)=O`, the cytotoxicity at 10 µM is 0.617%.
`CC(=O)N1CCOCC2(CN(Cc3ccccn3)CCO2)C1` (stereo unspecified): the cytotoxicity at 10 µM is -3.28%.
To `CC(C)NC(=O)C(C)S(=O)(=O)c1cc2c(cc1Cl)OCCO2` (stereo unspecified) belongs -3.25%; to `CC1(C(=O)NCCN2CCCCC2)CCCN1C(=O)c1ccccc1` (stereo unspecified), -6.44%.
The figure for `Cc1cnc(CN(C)C(=O)C23CNCC2CNC3)[nH]1` (stereo unspecified) is -6.46%.
Take `Cc1ccccc1CNc1ccc(S(N)(=O)=O)c(C(F)(F)F)c1`: the cytotoxicity at 10 µM came to 22.2%.
On to `Cc1ccc(S(=O)(=O)N2C[C@H]3C[C@H](NC(=O)c4cc(C)no4)[C@H]3C2)cc1`, for which the cytotoxicity at 10 µM was -11.2%.
To `Cc1ccc(-c2cnn(CC(=O)NC(C)C)c2)cc1` belongs 0.724%.
To `CC(C)(C)OC(=O)N[C@H]1CCN(C(=O)c2cc(Cl)c[nH]2)C1` belongs -2.84%; to `c1ccc(CN(Cc2ncc[nH]2)Cc2nccs2)cc1`, 6.35%.
To `N#Cc1ccc(N2CCC3(CC2)CC(Oc2cccnc2)CO3)cc1` (stereo unspecified) belongs 50.9%; to `COCC1CN(C(=O)c2ccoc2C)Cc2nccn2C1` (stereo unspecified), 6.1%; to `COc1ccc(CNC(C)c2ccc3[nH]c(=O)[nH]c3c2)cc1` (stereo unspecified), -5.04%.
Regarding `CC(c1nc(C2CC2)no1)N1CCN(CCc2ccncc2)CC1` (stereo unspecified), the cytotoxicity at 10 µM was -5.65%.
To `O=C(NC1CC1)N1Cc2[nH]nc(COc3cccnc3)c2C1` belongs 4.77%; to `O=C(CO)N1CC[C@@H](N2CCN(c3ccccc3F)CC2)[C@H](O)C1`, -46%; to `Cc1ncn(CCNC(=O)Nc2ccccc2)c(=O)c1C`, -4.39%.
The figure for `COC(CNC(=O)c1cn(C)nn1)c1ccc(C)s1` (stereo unspecified) is -8.11%; for `Cc1cc(C2CCCN(C(=O)COc3cc(F)ccc3F)C2)n[nH]1` (stereo unspecified) it is -1.3%.
To `COc1cccc(N2CCC(CNC(=O)NCc3ccco3)C2)c1` (stereo unspecified) belongs -127%; to `CC(NCCCc1cnn(C)c1)c1ccc(Br)s1` (stereo unspecified), 9.59%.
As to `Cn1nnc2c1CCN(Cc1nccs1)C2COCc1ccccc1` (stereo unspecified), the cytotoxicity at 10 µM was -2.01%.
For the compound `CCOc1cccc(NC(=O)c2cc(C)on2)n1`, the cytotoxicity at 10 µM was -2.14%.
The figure for `c1cc(CNc2ncc(-c3cnccn3)c([C@@H]3CCCO3)n2)ccn1` is 8.99%.
For the compound `Cc1ccc([C@@H]2CN(C(=O)c3ccc[nH]3)C[C@H]2NC(=O)C2CC2)cc1`, the cytotoxicity at 10 µM is -21.5%.
